ChEMBL document CHEMBL5584302, “Exploration of Hydrazide-Based HDAC8 PROTACs for the Treatment of Hematological Malignancies and Solid Tumors” (J Med Chem, 2024)
Values belong to the compound of their own block, whether it stands above or below them. The source made the active and inactive calls. No cut-off for these calls is given here.

How the values were obtained:
Jurkat [1] = test: Antiproliferative activity against human Jurkat cells assessed as inhibition of cell growth measured after 72 hrs in presence of N-(4-(2-Hexylhydrazine-1-carbonyl)benzyl)acetamide by MTS assay; format: functional, cell-based
THP-1 [2] = test: Antiproliferative activity against human THP-1 cells assessed as inhibition of cell growth measured after 72 hrs in presence of N-(4-(2-Hexylhydrazine-1-carbonyl)benzyl)acetamide by MTS assay; format: functional, cell-based; conditions: THP-1, 72 h
HCT-116 [3] = test: Antiproliferative activity against human HCT-116 cells assessed as inhibition of cell growth measured after 72 hrs in presence of N-(4-(2-Hexylhydrazine-1-carbonyl)benzyl)acetamide by MTS assay; format: functional, cell-based; conditions: HCT-116, 72 h
A549 = test: Antiproliferative activity against human A549 cells assessed as inhibition of cell growth measured after 72 hrs in presence of N-(4-(2-Hexylhydrazine-1-carbonyl)benzyl)acetamide by MTS assay; format: functional, cell-based; conditions: A549, 72 h
Jurkat [4] = test: Induction of apoptosis in human Jurkat cells assessed as increase in caspase 3/7 activity at 5 uM incubated for 48 hrs in presence of N-(4-(2-Hexylhydrazine-1-carbonyl)benzyl)acetamide; format: functional, cell-based
HCT-116 [5] = test: Induction of apoptosis in human HCT-116 cells assessed as increase in caspase 3/7 activity at 5 uM incubated for 48 hrs in presence of N-(4-(2-Hexylhydrazine-1-carbonyl)benzyl)acetamide; format: functional, cell-based
HCT-116 [6] = test: Induction of apoptosis in human HCT-116 cells assessed as viable cells at 10 uM measured after 48 hrs in presence of N-(4-(2-Hexylhydrazine-1-carbonyl)benzyl)acetamide by AnnexinV/FITC and PI staining based flow cytometry analysis (reference value: 91.3%); format: functional; conditions: read-out: Activity
HCT-116 [7] = test: Induction of apoptosis in human HCT-116 cells assessed as early apoptotic cells at 10 uM measured after 48 hrs in presence of N-(4-(2-Hexylhydrazine-1-carbonyl)benzyl)acetamide by AnnexinV/FITC and PI staining based flow cytometry analysis (reference value: 5.39%); format: functional
HCT-116 [8] = test: Induction of apoptosis in human HCT-116 cells assessed as late apoptotic cells at 10 uM measured after 48 hrs in presence of N-(4-(2-Hexylhydrazine-1-carbonyl)benzyl)acetamide by AnnexinV/FITC and PI staining based flow cytometry analysis (reference value: 1.96%); format: functional
HCT-116 [9] = test: Induction of apoptosis in human HCT-116 cells assessed as necrotic cells at 10 uM measured after 48 hrs in presence of N-(4-(2-Hexylhydrazine-1-carbonyl)benzyl)acetamide by AnnexinV/FITC and PI staining based flow cytometry analysis (reference value: […]); format: functional
THP-1 [10] = test: cells; conditions: Homo sapiens, THP-1, 72 h
Jurkat [11] = test: Upregulation of Ac-HH3 level in human Jurkat cells at 0.4 to […] uM incubated for 24 hrs by Western blot analysis; format: functional, cell-based; conditions: dose 0.4-33.3 µM
Jurkat [12] = test: Upregulation of Ac-HH4 level in human Jurkat cells at 0.4 to […] uM incubated for 24 hrs by Western blot analysis; format: functional, cell-based; conditions: dose 0.4-33.3 µM
Jurkat [13] = test: Upregulation of Ac-SMC3 level in human Jurkat cells at 1 uM measured after 6 hrs by Western blot analysis; format: functional, cell-based
Outline: (§1)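 Jurkat cells exposed to the indicated compound concentrations for 6 h. Ac-SMC3 and Ac-HH3 were detected by Western blot with GAPDH as loading control. Bands were quantified by densitometry and normalized to the DMSO-treated group. Data are mean ± SEM of two independent experiments, compared with DMSO by one-way ANOVA.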

Jurkat [14] = test: Upregulation of Ac-tubulin level in human Jurkat cells at 1 uM measured after 6 hrs by Western blot analysis; format: functional, cell-based
Outline: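 Jurkat cells were treated for 6 h at the indicated concentrations. Acetylated tubulin was probed by Western blot, with GAPDH as loading control.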

Jurkat [15] = test: Upregulation of Ac-HH3 level in human Jurkat cells at 1 uM measured after 6 hrs by Western blot analysis; format: functional, cell-based; outline: as §1
Jurkat [16] = test: Upregulation of Ac-HH3 level in human Jurkat cells at 0.004 to 0.33 uM incubated for 6 hrs by Western blot analysis; format: functional, cell-based; conditions: dose 0.004-0.33 µM
Outline: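 Jurkat cells were exposed to the compound for 6 h. Ac-SMC3, Ac-HH3, Ac-tubulin and HDAC8 were probed by Western blot with GAPDH as loading control. Ac-HH3 bands were quantified by densitometry and normalized to the DMSO-treated group. Values are mean ± SEM of two independent experiments, compared with DMSO by one-way ANOVA.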

Jurkat [17] = test: Upregulation of AcHH4 level on human Jurkat cells at 1 to 10 uM measured after 48 hrs by Western blot analysis; format: functional, cell-based; conditions: dose 1-10 µM
Jurkat [18] = test: Upregulation of AcHH3 level on human Jurkat cells at 1 to 10 uM measured after 48 hrs by Western blot analysis; format: functional, cell-based; conditions: dose 1-10 µM
Jurkat [19] = test: Induction of apoptosis in human Jurkat cells assessed as increase in caspase 3/7 activity at 5 uM incubated for 48 hrs; format: functional, cell-based
HCT-116 [20] = test: Induction of apoptosis in human HCT-116 cells assessed as increase in caspase 3/7 activity at 5 uM incubated for 48 hrs; format: functional, cell-based
Jurkat [21] = test: Upregulation of Ac-HH3 level in human Jurkat cells at 3.7 to […] uM incubated for 6 hrs by Western blot analysis; format: functional, cell-based; conditions: dose 3.7-33.3 µM
Jurkat [22] = test: Upregulation of Ac-HH3 level in human Jurkat cells incubated for 6 hrs by Western blot analysis; format: functional, cell-based; outline: as §1
HCT-116 [23] = test: Upregulation of Ac-HH3 level in human HCT-116 cells incubated for 6 hrs by Western blot analysis; format: functional, cell-based; conditions: dose 0.004-3.3 µM
Outline: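 HCT116 cells were incubated with graded concentrations for 6 h. Ac-HH3 was detected by Western blot with GAPDH as the loading control, then quantified by densitometry and normalized to DMSO-treated cells. Data are mean ± SEM of two independent experiments, compared against DMSO by one-way ANOVA.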

Jurkat [24] = test: Effect on Ac-tubulin level in human Jurkat cells at 0.33 to 0.11 uM incubated for 6 hrs by Western blot analysis; format: functional, cell-based; conditions: dose 0.33-0.11 µM
Outline: (§2)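 Cells were exposed to the compound for 6 h. Acetylated tubulin was detected by Western blot, with GAPDH as the loading control.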

HCT-116 [25] = test: Effect on Ac-tubulin level in human HCT-116 cells at 0.33 to 0.11 uM incubated for 6 hrs by Western blot analysis; format: functional, cell-based; conditions: dose 0.33-0.11 µM; outline: as §2
THP-1 [26] = test: Upregulation of Ac-HH3 level in human THP-1 cells at 1.1 to 3.3 uM measured after 24 hrs by Western blot analysis; format: functional, cell-based; conditions: dose 1.1-3.3 µM
Outline: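 THP-1 cells were exposed to the compound at the indicated concentrations for 24 h, then immunoblotted for Ac-HH3, Ac-SMC3, Ac-tubulin and HDAC8 with GAPDH as loading control. Band intensities were quantified and normalized to the DMSO-treated group. Data are mean ± SEM of two independent experiments, analysed by one-way ANOVA against DMSO.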

Jurkat [27] = test: Upregulation of Ac-SMC3 level in human Jurkat cells at high concentration incubated for 6 hrs by Western blot analysis; format: functional, cell-based; outline: as §1
Jurkat [28] = test: Upregulation of Ac-HH3 level in human Jurkat cells at high concentration incubated for 6 hrs by Western blot analysis; format: functional, cell-based; outline: as §1
[29] = target: Protein cereblon/Histone deacetylase 8 (Homo sapiens) (UniProt Q9BY41+Q96SW2); test: PROTAC activity at CRBN/HDAC8 in human Jurkat cells assessed as induction of HDAC8 degradation at 10 uM measured after 48 hrs by Western blot analysis; format: cell-based
Sequence of Protein cereblon/Histone deacetylase 8 (Homo sapiens) (Q96SW2 whole entry, looked up): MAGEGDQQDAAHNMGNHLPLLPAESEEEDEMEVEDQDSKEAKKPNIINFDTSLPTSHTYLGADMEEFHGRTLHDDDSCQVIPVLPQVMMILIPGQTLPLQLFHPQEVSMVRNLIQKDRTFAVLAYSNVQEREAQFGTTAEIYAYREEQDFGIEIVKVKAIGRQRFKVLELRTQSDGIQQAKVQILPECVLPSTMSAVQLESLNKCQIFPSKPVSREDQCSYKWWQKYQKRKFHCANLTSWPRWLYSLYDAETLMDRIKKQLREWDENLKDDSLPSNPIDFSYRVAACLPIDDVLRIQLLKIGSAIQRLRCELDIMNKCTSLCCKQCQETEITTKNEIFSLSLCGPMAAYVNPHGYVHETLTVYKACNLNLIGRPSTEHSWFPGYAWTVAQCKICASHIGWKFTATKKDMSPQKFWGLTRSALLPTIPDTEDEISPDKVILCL
Sequence of Protein cereblon/Histone deacetylase 8 (Homo sapiens) (Q9BY41 whole entry, looked up): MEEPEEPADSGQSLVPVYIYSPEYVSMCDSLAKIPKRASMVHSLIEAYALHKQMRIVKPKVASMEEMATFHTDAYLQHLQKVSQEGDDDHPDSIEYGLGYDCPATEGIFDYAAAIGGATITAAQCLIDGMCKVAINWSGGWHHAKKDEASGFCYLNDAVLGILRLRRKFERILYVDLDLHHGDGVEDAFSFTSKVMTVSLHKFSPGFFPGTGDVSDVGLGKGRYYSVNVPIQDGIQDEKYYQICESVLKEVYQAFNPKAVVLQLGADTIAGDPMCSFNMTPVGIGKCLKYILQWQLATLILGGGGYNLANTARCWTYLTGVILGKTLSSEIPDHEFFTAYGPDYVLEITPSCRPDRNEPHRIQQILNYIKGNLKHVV

Jurkat [30] = test: Effect on AcHH3 level on human Jurkat cells at 10 uM measured after 48 hrs by Western blot analysis; format: functional, cell-based
Jurkat [31] = test: Effect on AcHH4 level on human Jurkat cells at 10 uM measured after 48 hrs by Western blot analysis; format: functional, cell-based
Jurkat [32] = test: Induction of apoptosis in human Jurkat cells assessed as increase in caspase 3/7 activity at 5 uM incubated for 48 hrs in presence of tert-butyl 2-(4-(4-((2,6-dioxopiperidin-3-yl)amino)phenyl)piperidin-1-yl)acetate; format: functional, cell-based
HCT-116 [33] = test: Induction of apoptosis in human HCT-116 cells assessed as increase in caspase 3/7 activity at 5 uM incubated for 48 hrs in presence of tert-butyl 2-(4-(4-((2,6-dioxopiperidin-3-yl)amino)phenyl)piperidin-1-yl)acetate; format: functional, cell-based
HCT-116 [34] = test: Induction of apoptosis in human HCT-116 cells assessed as viable cells at 10 uM measured after 48 hrs in presence of tert-butyl 2-(4-(4-((2,6-dioxopiperidin-3-yl)amino)phenyl)piperidin-1-yl)acetate by AnnexinV/FITC and PI staining based flow cytometry analysis (reference value: 91.3%); format: functional; conditions: read-out: Activity
HCT-116 [35] = test: Induction of apoptosis in human HCT-116 cells assessed as early apoptotic cells at 10 uM measured after 48 hrs in presence of tert-butyl 2-(4-(4-((2,6-dioxopiperidin-3-yl)amino)phenyl)piperidin-1-yl)acetate by AnnexinV/FITC and PI staining based flow cytometry analysis (reference value: 5.39%); format: functional
HCT-116 [36] = test: Induction of apoptosis in human HCT-116 cells assessed as late apoptotic cells at 10 uM measured after 48 hrs in presence of tert-butyl 2-(4-(4-((2,6-dioxopiperidin-3-yl)amino)phenyl)piperidin-1-yl)acetate by AnnexinV/FITC and PI staining based flow cytometry analysis (reference value: 1.96%); format: functional
HCT-116 [37] = test: Induction of apoptosis in human HCT-116 cells assessed as necrotic cells at 10 uM measured after 48 hrs in presence of tert-butyl 2-(4-(4-((2,6-dioxopiperidin-3-yl)amino)phenyl)piperidin-1-yl)acetate by AnnexinV/FITC and PI staining based flow cytometry analysis (reference value: […]); format: functional

IC50 (Jurkat [1]): > 33.3 µM | IC50 (THP-1 [2]): > 33.3 µM | IC50 (HCT-116 [3]): > 33.3 µM | IC50 (A549): > 33.3 µM
SMILES: CC(C)(C)OC(=O)CN1CCC(c2ccc(NC3CCC(=O)NC3=O)cc2)CC1 (centres undefined)
Activity (Jurkat [4]): inactive | Activity (HCT-116 [5]): inactive | viability at 10 µM (HCT-116 [6]): 73.2% | Activity (HCT-116 [7]): 19.6% | Activity (HCT-116 [8]): 3.87% | Activity (HCT-116 [9]): 3.33%

IC50 (THP-1 [10]): 2.3 µM
SMILES: Nc1ccccc1NC(=O)c1ccc(CNC(=O)OCc2cccnc2)cc1 [ENTINOSTAT]

SMILES: COc1ccc(Cn2ccc3ccc(C(=O)NO)cc32)cc1
Activity (Jurkat [11]): inactive | Activity (Jurkat [12]): inactive

SMILES: O=C(CCCCCCC(=O)Nc1ccccc1)NO
Activity (Jurkat [13]): inactive | Activity (Jurkat [14]): Active | Activity (Jurkat [15]): Active | Activity (Jurkat [16]): Active | Activity (Jurkat [17]): Active | Activity (Jurkat [18]): Active | Activity (Jurkat [19]): Active | Activity (HCT-116 [20]): Active

SMILES: CCCCCCN(NC(=O)c1ccc(CNC(=O)CN2CCC(c3ccc(NC4CCC(=O)NC4=O)cc3)CC2)cc1)C(=O)OC(C)(C)C (centres undefined)
Activity (Jurkat [21]): inactive

SMILES: CCCCCCNNC(=O)c1ccc(CNC(=O)CN2CCC(c3ccc(NC(C)=O)cc3)CC2)cc1
Activity (Jurkat [22]): Dose-Dependent Effect | Activity (HCT-116 [23]): Dose-Dependent Effect | Activity (Jurkat [24]): inactive | Activity (HCT-116 [25]): inactive | Activity (THP-1 [26]): Active

Activity [29]: inactive
SMILES: CCCCCCNNC(=O)c1ccc(CNC(C)=O)cc1
Activity (Jurkat [13]): inactive | Activity (Jurkat [27]): Active | Activity (Jurkat [28]): Active | Activity (Jurkat [30]): inactive | Activity (Jurkat [31]): inactive | Activity (Jurkat [32]): inactive | Activity (HCT-116 [33]): inactive | viability at 10 µM (HCT-116 [34]): 73.2% | Activity (HCT-116 [35]): 19.6% | Activity (HCT-116 [36]): 3.87% | Activity (HCT-116 [37]): 3.33%
